Reference: ChEMBL document CHEMBL1641482, “Synthetic analogs of daidzein, having more potent osteoblast stimulating effect” (2011)
Calls of active or inactive are those of the source. The calls are words filed in the database; no cut-off is given here.

Columns and labels:
Osteoblast [1] = assay: Induction of osteogenesis in Sprague-Dawley rat calvarial osteoblasts assessed as increase in osteoblast differentiation-associated ALP level at 1 pM to 10 nM after 48 hrs; assay type: functional, cell-based
Method in brief: (§1)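 Primary rat calvarial osteoblasts were seeded at 2 × 10³ cells per well and exposed to compounds from 1.0 pM to 10.0 nM for 48 h. Daidzein served as the positive control. ALP activity was read spectrophotometrically at 405 nm. Data are mean SD, n = 6, compared with vehicle-treated cells.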

Osteoblast [2] = assay: Ratio of compound to daidzein for induction of osteogenesis in Sprague-Dawley rat calvarial osteoblasts; assay type: functional
Osteoblast [3] = assay: Induction of osteogenesis in Sprague-Dawley rat calvarial osteoblasts assessed as increase in osteoblast differentiation-associated ALP level at 1 pM after 48 hrs; assay type: functional, cell-based; method in brief: as §1
Osteoblast [4] = assay: Induction of osteogenesis in Sprague-Dawley rat calvarial osteoblasts assessed as increase in osteoblast differentiation-associated ALP level at 1 uM after 48 hrs; assay type: functional, cell-based
Rattus norvegicus [5] = assay: Antiestrogenic activity in ovariectomized Sprague-Dawley rat assessed as inhibition of 17beta estradiol-induced increase in uterine weight at 3 mg/kg, po qd for 3 days; assay type: functional
Rattus norvegicus [6] = assay: Estrogenic activity in ovariectomized Sprague-Dawley rat assessed as effect on uterine weight at 3 mg/kg, po qd for 3 days (reference value: 35.0 +/- 0.6); assay type: functional
Bone marrow cell = assay: Induction of mineralization in rat bone marrow cell assessed as increase of mineralized nodules formation at 10 nM after 18 days by alizarin red staining
Rattus norvegicus [7] = assay: Antiestrogenic activity in ovariectomized Sprague-Dawley rat assessed as inhibition of 17beta estradiol-induced increase in uterine weight at 10 mg/kg, po qd for 3 days; assay type: functional
Rattus norvegicus [8] = assay: Estrogenic activity in ovariectomized Sprague-Dawley rat assessed as effect on uterine weight at 10 mg/kg, po qd for 3 days (reference value: 35.0 +/- 0.6); assay type: functional
Osteoblast [9] = assay: Induction of mineralization in Sprague-Dawley rat calvarial osteoblasts assessed as increase of mineralized nodules formation at 10 nM after 7 days by alizarin red staining; assay type: functional, cell-based
Method in brief: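 Primary rat calvarial osteoblasts were seeded at 2 × 10³ cells per well and exposed to 10.0 nM compound for seven days. Cells were fixed and stained with alizarin red-S, and the dye was extracted and measured colorimetrically by OD. Data are mean SD, n = 4, versus vehicle.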

Osteoblast [10] = assay: Induction of osteocalcin mRNA expression in Sprague-Dawley rat calvarial osteoblasts at 10 nM after 24 hrs by RT-PCR analysis relative to control; assay type: functional
Method in brief: (§2)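 Osteoblasts were cultured with or without 10 nM compound for 24 h. Osteocalcin and BMP-2 transcripts were quantified by real-time RT-PCR (qPCR) against vehicle control. Data are mean SEM, n = 4.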

Osteoblast [11] = assay: Induction of BMP-2 mRNA expression in Sprague-Dawley rat calvarial osteoblasts at 10 nM after 24 hrs by RT-PCR analysis relative to control; assay type: functional; method in brief: as §2
Rattus norvegicus [12] = assay: Estrogenic activity in ovariectomized Sprague-Dawley rat assessed as effect on uterine weight at 0.01 mg/kg, po qd for 3 days (reference value: 35.0 +/- 0.6); assay type: functional

Row | Compound | Activity (Osteoblast [1]) | Ratio (Osteoblast [2]) | Activity (Osteoblast [3]) | Activity (Osteoblast [4]) | Activity (Rattus norvegicus [5]) [mg] | Activity (Rattus norvegicus [6]) [mg] | Activity (Bone marrow cell) | Activity (Rattus norvegicus [7]) [mg] | Activity (Rattus norvegicus [8]) [mg] | Activity (Osteoblast [9]) | fold change (FC) (Osteoblast [10]) | fold change (FC) (Osteoblast [11]) | Activity (Rattus norvegicus [12]) [mg]
1 | COc1ccc2c(=O)c(-c3ccc(OCCBr)cc3)coc2c1 | Active | 100 | inactive | Active | – | – | – | – | – | – | – | – | –
2 | O=C(c1ccc(OCCN2CCCCC2)cc1)c1c(-c2ccc(O)cc2)sc2cc(O)ccc12 [RALOXIFENE] | – | – | – | – | 67 | 42.3 | – | – | – | – | – | – | –
3 | CCN(CC)CCOc1ccc(-c2coc3cc(OCCN(CC)CC)ccc3c2=O)cc1 | Active | 100 | inactive | Active | – | – | Active | 57.3 | 31.3 | Active | – | – | –
4 | COc1ccc2c(=O)c(-c3ccc(OCC(C)C)cc3)coc2c1 | Active | 100 | inactive | Active | – | – | – | – | – | – | – | – | –
5 | CCN(CC)CCOc1ccc2c(=O)c(-c3ccc(OC)cc3)coc2c1 | Active | 100 | inactive | Active | – | – | Active | 63 | 28 | Active | 10 | 6 | –
6 | COc1ccc(-c2coc3cc(OCCN4CCCC4)ccc3c2=O)cc1 | Active | 100 | inactive | Active | – | – | – | 59.3 | 31.3 | Active | – | – | –
7 | C#C[C@]1(O)CC[C@H]2[C@@H]3CCc4cc(O)ccc4[C@H]3CC[C@@]21C [ETHINYL ESTRADIOL] | – | – | – | – | – | – | – | – | – | – | – | – | 82.3
